The values that follow come from ChEMBL document CHEMBL3352814, “Design, synthesis and biological evaluation of biphenylamide derivatives as Hsp90 C-terminal inhibitors” (Eur J Med Chem, 2015).

One experiment has as its system MCF7. Nature of the experiment: Antiproliferative activity against human MCF7 cells after 72 hrs by MTS/PMS assay. The following applies: MCF7, 72 h. Format: functional, cell-based. A digest of the protocol: (§1)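 Cells kept in 1:1 Advanced DMEM/F12 with non-essential amino acids, 2 mM L-glutamine, penicillin/streptomycin and 10% FBS at 37 °C, 5% CO2. Seeded 2000 cells/well, attached overnight, then given compound at varying concentrations in DMSO (1% final) for 72 h. Viable cells read by MTS/PMS. Normalised to 1% DMSO wells as 100% proliferation. IC50 from separate experiments run in triplicate.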

Experiment [1] can be described thus: Antiproliferative activity against human SKBR3 cells after 72 hrs by MTS/PMS assay. Type of experiment: functional, cell-based. Conditions: SK-BR-3, 72 h. Put shortly:
as §1

Regarding `COc1cccc(-c2cc(C(=O)Nc3cccc(-c4ccc(OC5CCN(C)CC5)cc4)c3)ccc2OC)c1`, the IC50 in the experiment with MCF7 is 1.25 µM; in experiment [1], 3.65 µM.

Turning to `Cc1ccc(C(=O)Nc2ccc(-c3ccc(OC4CCN(C)CC4)cc3)cc2)cc1Br`, the IC50 worked out at 3.35 µM in the experiment on MCF7 and 2.8 µM in experiment [1].

Take `CN1CCC(Oc2ccc(-c3ccc(NC(=O)c4ccc(Cl)cc4Cl)cc3)cc2)CC1`: the 50% inhibitory concentration (IC50) in the experiment on MCF7 came to 1.37 µM; in experiment [1], 0.8 µM.

With `Cc1cc(C(=O)Nc2ccc(-c3ccc(OC4CCN(C)CC4)cc3)cc2)ccc1Cl`, the IC50 is 1.03 µM in the experiment with MCF7 and 1.11 µM in experiment [1].

On to `CC(=O)Oc1ccc(C(=O)Nc2cccc(-c3ccc(OC4CCN(C)CC4)cc3)c2)cc1CC=C(C)C`, for which the figures for the IC50 (in the experiment on MCF7; in experiment [1]) were 2.71 µM and 3.47 µM, respectively.

Regarding `CN1CCC(Oc2ccc(-c3ccc(NC(=O)c4cnc5ccccc5c4)cc3)cc2)CC1`, the IC50 in the experiment on MCF7 stood at 2.76 µM; in experiment [1] it was 2.42 µM.

`COc1ccc(C(=O)Nc2ccc(-c3ccc(OC4CCN(C)CC4)cc3)cc2)cc1-c1ccc(Cl)cc1`: the IC50 in the experiment with MCF7 was 0.82 µM; in experiment [1] it was 1.06 µM.

`COc1cccc(-c2cc(C(=O)Nc3ccc(-c4ccc(OC5CCN(C)CC5)cc4)c([N+](=O)[O-])c3)ccc2OC)c1`: the figures for the concentration for half-maximal inhibition (IC50) (with MCF7; in experiment [1]) were 3.32 µM and 2.48 µM, respectively.

For the compound `COc1cccc(-c2cc(C(=O)Nc3ccc(-c4ccc(OC5CCN(C)CC5)cc4)cc3NC(C)=O)ccc2OC)c1`, the concentration for half-maximal inhibition (IC50) in the experiment with MCF7 is 1.66 µM; in experiment [1], 3.51 µM.

As to `COc1cccc(-c2cc(C(=O)Nc3ccc(-c4ccc(OC5CCN(C)CC5)cc4)cc3N)ccc2OC)c1`, the values for the IC50 (with MCF7; in experiment [1]) were 2.25 µM and 3.21 µM, respectively.

For the compound `COc1cccc(-c2cc(C(=O)Nc3ccc(-c4ccc(OC5CCN(C)CC5)cc4OC)cc3)ccc2OC)c1`, the results for the IC50 (in the experiment on MCF7; in experiment [1]) were 1.35 µM and 1.41 µM, respectively.

As for `COc1cccc(-c2cc(C(=O)Nc3ccc(-c4ccc(OC5CCN(C)CC5)cc4)c(Cl)c3)ccc2OC)c1`, the IC50 in the experiment on MCF7 amounted to 3.44 µM; in experiment [1], 2.21 µM.

With `COc1ccc(C(=O)Nc2ccc(-c3ccc(OC4CCN(C)CC4)cc3)cc2)cc1-c1cccc(O)c1`, the IC50 with MCF7 worked out at 1.08 µM; in experiment [1], 1.56 µM.

For `COc1cccc(C(=O)Nc2ccc(-c3ccc(OC4CCN(C)CC4)cc3)cc2)c1`, the half-maximal inhibitory concentration (IC50) was found to be 5.31 µM in the experiment with MCF7 and 2.87 µM in experiment [1].

Turning to `COc1cccc(-c2cc(C(=O)Nc3ccc(-c4ccc(OC5CCN(C)CC5)cc4)cc3C)ccc2OC)c1`, the half-inhibitory concentration (IC50) in the experiment with MCF7 turned out to be 1.43 µM; in experiment [1] it was 2.47 µM.

Consider `COc1cccc(-c2cc(C(=O)Nc3ccc(-c4ccc(OC5CCN(C)CC5)cc4C)cc3)ccc2OC)c1`, for which the values for the concentration for half-maximal inhibition (IC50) (with MCF7; in experiment [1]) were 1.21 µM and 1.18 µM, respectively.

Turning to `COc1cccc(-c2cc(C(=O)Nc3ccc(-c4ccc(OC5CCN(C)CC5)cc4NC(C)=O)cc3)ccc2OC)c1`, the IC50 with MCF7 was found to be 1.36 µM; in experiment [1], 3.39 µM.

Regarding `CN1CCC(Oc2ccc(-c3ccc(NC(=O)c4ccccc4)cc3)cc2)CC1`, the results for the half-maximal inhibitory concentration (IC50) (with MCF7; in experiment [1]) were 3.95 µM and 4.13 µM, respectively.

As to `Cc1ccc(C(=O)Nc2ccc(-c3ccc(OC4CCN(C)CC4)cc3)cc2)cc1Cl`, the IC50 with MCF7 amounted to 2.28 µM; in experiment [1] it was 1.96 µM.

Take `COc1ccc(C(=O)Nc2ccc(-c3ccc(OC4CCN(C)CC4)cc3)cc2)cc1-c1cccc([N+](=O)[O-])c1`: the IC50 in the experiment on MCF7 was found to be 1.09 µM; in experiment [1], 0.4 µM.

In the case of `COc1cccc(-c2cc(C(=O)Nc3ccc(-c4ccc(OC5CCN(C)CC5)cn4)cc3)ccc2OC)c1`, the IC50 stood at 1.3 µM in the experiment with MCF7 and 1.91 µM in experiment [1].

Regarding `CN1CCC(Oc2ccc(-c3ccc(NC(=O)c4ccc(-c5ccccc5)cc4)cc3)cc2)CC1`, the figures for the IC50 (in the experiment with MCF7; in experiment [1]) were 4.44 µM and 4.59 µM, respectively.

`COc1cccc(-c2cc(C(=O)Nc3ccc(-c4ccc(OC5CCN(C)CC5)nc4)cc3)ccc2OC)c1`: the concentration for half-maximal inhibition (IC50) in the experiment on MCF7 came out at 1.56 µM; in experiment [1], 1.67 µM.

Turning to `COc1cccc(-c2cc(C(=O)Nc3ccc(-c4ccc(OC5CCN(C)CC5)cc4)c(C)c3)ccc2OC)c1`, the concentration for half-maximal inhibition (IC50) in the experiment with MCF7 came out at 1.57 µM; in experiment [1], 0.97 µM.

`Cc1ccc(C(=O)Nc2ccc(-c3ccc(OC4CCN(C)CC4)cc3)cc2)cc1`: the half-inhibitory concentration (IC50) with MCF7 is 1.27 µM; in experiment [1] it was 0.98 µM.

For the compound `CC(=O)Oc1ccc(C(=O)Nc2ccc(-c3ccc(OC4CCN(C)CC4)cc3)cc2)cc1CC=C(C)C`, the IC50 was 1.37 µM with MCF7 and 1.82 µM in experiment [1].

As to `COc1cccc(-c2cc(C(=O)Nc3ccc(-c4ccc(OC5CCN(C)CC5)c([N+](=O)[O-])c4)cc3)ccc2OC)c1`, the IC50 with MCF7 came to 1.23 µM; in experiment [1], 2.07 µM.

Consider `COc1cccc(-c2cc(C(=O)Nc3ccc(-c4ccc(OC5CCN(C)CC5)cc4)c(NC(C)=O)c3)ccc2OC)c1`, for which the results for the IC50 (in the experiment with MCF7; in experiment [1]) were 4.66 µM and 2.52 µM, respectively.

`COc1cccc(-c2cc(C(=O)Nc3ccc(-c4ccc(OC5CCN(C)CC5)cc4)cc3Cl)ccc2OC)c1`: the IC50 was 1.8 µM in the experiment with MCF7 and 4.29 µM in experiment [1].

On to `COc1cccc(-c2cc(C(=O)Nc3ccc(-c4ccc(OC5CCN(C)CC5)cc4)cc3OC)ccc2OC)c1`, for which the IC50 was 1.22 µM with MCF7 and 3.92 µM in experiment [1].

On to `COc1ccc(-c2cc(C(=O)Nc3ccc(-c4ccc(OC5CCN(C)CC5)cc4)cc3)ccc2OC)cc1`, for which the results for the IC50 (in the experiment on MCF7; in experiment [1]) were 0.79 µM and 0.63 µM, respectively.

With `COc1cccc(-c2cc(C(=O)Nc3ccc(-c4ccc(OC5CCN(C)CC5)c(OC)c4)cc3)ccc2OC)c1`, the half-maximal inhibitory concentration (IC50) in the experiment on MCF7 came to 1.32 µM; in experiment [1] it was 0.68 µM.

With `CN1CCC(Oc2ccc(-c3ccc(NC(=O)c4ccc5ncccc5c4)cc3)cc2)CC1`, the half-inhibitory concentration (IC50) in the experiment on MCF7 was 2.07 µM; in experiment [1], 1.31 µM.

`CN1CCC(Oc2ccc(-c3ccc(NC(=O)c4cc5ccccc5s4)cc3)cc2)CC1`: the IC50 with MCF7 is 2.01 µM; in experiment [1], 1.32 µM.

As for `COc1cccc(-c2cc(C(=O)Nc3ccc(-c4ccc(OC5CCN(C)CC5)cc4)c(OC)c3)ccc2OC)c1`, the concentration for half-maximal inhibition (IC50) in the experiment with MCF7 was 1.5 µM; in experiment [1], 0.9 µM.

For `COc1cccc(-c2cc(C(=O)Nc3ccc(-c4ccc(OC5CCN(C)CC5)c(C)c4)cc3)ccc2OC)c1`, the IC50 is 1.69 µM with MCF7 and 0.83 µM in experiment [1].

Consider `COc1cccc(-c2cc(C(=O)Nc3ccc(-c4ccc(OC5CCN(C)CC5)cc4)nc3)ccc2OC)c1`, for which the IC50 came out at 1.02 µM in the experiment with MCF7 and 1.21 µM in experiment [1].

In the case of `CN1CCC(Oc2ccc(-c3ccc(NC(=O)c4ccccc4-c4ccccc4)cc3)cc2)CC1`, the figures for the 50% inhibitory concentration (IC50) (with MCF7; in experiment [1]) were 6.67 µM and 6.26 µM, respectively.

Turning to `COc1cccc(-c2cc(C(=O)Nc3ccc(-c4ccc(OC5CCN(C)CC5)c(N)c4)cc3)ccc2OC)c1`, the concentration for half-maximal inhibition (IC50) in the experiment on MCF7 was determined as 5.95 µM; in experiment [1] it was 2.23 µM.

For the compound `COc1ccc(C(=O)Nc2ccc(-c3ccc(OC4CCN(C)CC4)cc3)cc2)cc1-c1cccc(NC(C)=O)c1`, the IC50 is 1.43 µM with MCF7 and 3.37 µM in experiment [1].

For the compound `COc1cccc(-c2cc(C(=O)Nc3ccc(-c4ccc(OC5CCN(C)CC5)c(Cl)c4)cc3)ccc2OC)c1`, the figures for the IC50 (in the experiment on MCF7; in experiment [1]) were 1.48 µM and 1.84 µM, respectively.

With `Cc1ccc(C(=O)Nc2ccc(-c3ccc(OC4CCN(C)CC4)cc3)cc2)cc1I`, the figures for the 50% inhibitory concentration (IC50) (in the experiment with MCF7; in experiment [1]) were 1.17 µM and 0.93 µM, respectively.

For `CN1CCC(Oc2ccc(-c3ccc(NC(=O)c4cccc(Cl)c4)cc3)cc2)CC1`, the IC50 with MCF7 stood at 2.83 µM; in experiment [1], 1.94 µM.

Consider `COc1ccc(C(=O)Nc2ccc(-c3ccc(OC4CCN(C)CC4)cc3)cc2)cc1-c1ccc(O)cc1`, for which the results for the IC50 (in the experiment with MCF7; in experiment [1]) were 0.5 µM and 0.13 µM, respectively.

As to `CN1CCC(Oc2ccc(-c3ccc(NC(=O)c4ccc(C(C)(C)C)cc4)cc3)cc2)CC1`, the IC50 in the experiment with MCF7 turned out to be 1.08 µM; in experiment [1] it was 1.26 µM.

Turning to `CN1CCC(Oc2ccc(-c3ccc(NC(=O)c4ccc(Cl)c(Cl)c4)cc3)cc2)CC1`, the IC50 in the experiment with MCF7 came out at 1.6 µM; in experiment [1], 1.2 µM.

On to `COc1cccc(-c2cc(C(=O)Nc3ccc(-c4ccc(OC5CCN(C)CC5)cc4)cn3)ccc2OC)c1`, for which the 50% inhibitory concentration (IC50) with MCF7 worked out at 1.15 µM; in experiment [1] it was 1.07 µM.

As for `COc1cccc(-c2cc(C(=O)Nc3ccc(-c4ccc(OC5CCN(C)CC5)c(NC(C)=O)c4)cc3)ccc2OC)c1`, the values for the IC50 (with MCF7; in experiment [1]) were 1.84 µM and 2.66 µM, respectively.

Turning to `COc1cccc(-c2cccc(C(=O)Nc3ccc(-c4ccc(OC5CCN(C)CC5)cc4)cc3)c2)c1`, the IC50 with MCF7 was determined as 1.02 µM; in experiment [1] it was 0.81 µM.

For `COc1cccc(-c2cc(C(=O)Nc3ccc(-c4ccc(OC5CCN(C)CC5)cc4)cc3[N+](=O)[O-])ccc2OC)c1`, the IC50 worked out at 1.15 µM in the experiment on MCF7 and 3.4 µM in experiment [1].

`CC(=O)Oc1ccc(C(=O)Nc2cccc(-c3cccc(OC4CCN(C)CC4)c3)c2)cc1CC=C(C)C`: the figures for the IC50 (with MCF7; in experiment [1]) were 1.7 µM and 1.76 µM, respectively.

For `CN1CCC(Oc2ccc(-c3ccc(NC(=O)c4cc(Cl)cc(Cl)c4)cc3)cc2)CC1`, the half-inhibitory concentration (IC50) with MCF7 is 1.68 µM; in experiment [1], 0.81 µM.

Take `COc1ccc(C(=O)Nc2ccc(-c3ccc(OC4CCN(C)CC4)cc3)cc2)cc1-c1cccc(N)c1`: the figures for the IC50 (with MCF7; in experiment [1]) were 1.67 µM and 1.52 µM, respectively.

For `COc1cccc(-c2cc(C(=O)Nc3ccc(-c4ccc(OC5CCN(C)CC5)cc4N)cc3)ccc2OC)c1`, the IC50 in the experiment on MCF7 was found to be 1.76 µM; in experiment [1], 2.13 µM.

Turning to `COc1cccc(-c2cc(C(=O)Nc3ccc(-c4ccc(OC5CCN(C)CC5)cc4Cl)cc3)ccc2OC)c1`, the IC50 in the experiment with MCF7 came out at 1.48 µM; in experiment [1], 1.28 µM.

For the compound `CC(C)=CCc1cc(NC(=O)Nc2cc3ccc(OC4CCN(C)CC4)c(C)c3oc2=O)ccc1O`, the IC50 in the experiment on MCF7 was 0.37 µM; in experiment [1] it was 0.39 µM.

For the compound `COc1ccc(C(=O)Nc2ccc(-c3ccc(OC4CCN(C)CC4)cc3)cc2)cc1-c1cccc(OC(C)=O)c1`, the values for the IC50 (in the experiment with MCF7; in experiment [1]) were 0.62 µM and 0.27 µM, respectively.

As to `COc1cccc(-c2cc(C(=O)Nc3ccc(-c4ccc(OC5CCN(C)CC5)cc4)c(N)c3)ccc2OC)c1`, the 50% inhibitory concentration (IC50) in the experiment with MCF7 is 2.07 µM; in experiment [1] it was 3.9 µM.
